In ChEMBL document CHEMBL2062369, “¹²⁵I-radiolabeled morpholine-containing arginine-glycine-aspartate (RGD) ligand of αvβ₃ integrin as a molecular imaging probe for angiogenesis” (J Med Chem, 2012) one finds inhibition, Drug uptake and IC50 data, which are given here for four molecules.

For orientation: IC50 means the concentration at which inhibition is half-maximal. A high value points to a need for much substance.

The source made the active and inactive calls. The calls are words filed in the database; no cut-off is given here.

Data set [1] deals with HUVEC. The data set is described as follows: Inhibition of IL-1beta-induced alphaV, beta3, beta5, alpha5, beta1, and alphavbeta3 expressing HUVEC adhesion to vitronectin at 0.1 to 10 uM after 30 mins by crystal violet staining method. Conditions: Homo sapiens. Type of data set: functional, cell-based. In outline: (§1)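 Wells coated overnight at 4 °C with fibronectin (1 μg/mL) or vitronectin (10 μg/mL), blocked with 1% BSA/PBS 1 h at 37 °C. Cells in serum-free medium were preincubated with ligand (final 0.1, 1 or 10 μM) 30 min at 37 °C, then seeded at 4–5 × 10⁴/well for 2 h at 37 °C. HUVEC were IL-1β (400 U/mL)-stimulated; melanoma runs included 2 mmol/L MnCl₂. Adherent cells were stained with crystal violet, read at 540 nm, triplicate, ≥3 repeats.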

Data set [2] has as its system HUVEC. In words: Antiangiogenic activity against HUVEC seeded on matrigel layer assessed as inhibition of capillary like tube formation at 0.01 uM to 10 uM after 16 to 18 hrs by microscopic analysis. Type of data set: functional, cell-based. Conditions: Homo sapiens.
Data set [3] concerns the target T1, Integrin alpha-V/beta-3 (Homo sapiens, UniProt P05106+P06756). The data set is described as follows: Inhibition of integrin alphaVbeta3 expressing human A375M cell adhesion to fibronectin at 0.1 to 10 uM after 30 mins by crystal violet staining method in presence of 2 mmol/L of MnCl2. The class given is protein-complex assay. An outline of the steps:
as §1

The subject of data set [4] is HDF. In words: Inhibition of HDF adhesion to vitronectin at 0.1 to 10 uM after 30 mins by crystal violet staining method. The class given is functional. Conditions: Homo sapiens. An outline of the steps: as §1
In data set [5] the test system is HUVEC. In words: Inhibition of IL-1beta-induced alphav, beta3, beta5, alpha5, beta1 and alphavbeta3 expressing HUVEC adhesion to fibronectin at 0.1 to 10 uM after 30 mins by crystal violet staining method. Conditions: Homo sapiens. Type of data set: functional, cell-based. An outline of the steps:
as §1

In data set [6] the target is T1, Integrin alpha-V/beta-3. The data set is described as follows: Inhibition of integrin alphavbeta3 expressing human A375M cell adhesion to vitronectin at 0.1 to 10 uM after 30 mins by crystal violet staining method in presence of 2 mmol/L of MnCl2. Type of data set: protein-complex assay. An outline of the steps: as §1
In data set [7] the test system is HDF. The data set is described as follows: Inhibition of HDF adhesion to fibronectin at 0.1 to 10 uM after 30 mins by crystal violet staining method. The class given is functional. Conditions: Homo sapiens. In outline: as §1
Another data set concerns Spleen. In words: Biodistribution in non tumor bearing iv dosed mouse spleen after 1 to 24 hrs by micro SPECT-CT analysis. Conditions: in vivo. The class given is ADME, organism-based.
Another data set has as its system Kidney. In words: Biodistribution in non tumor bearing iv dosed mouse kidney after 120 mins by micro SPECT-CT analysis. Type of data set: ADME, organism-based. Conditions: in vivo, 2 h.
The test system of the next data set is Mus musculus. In words: Biodistribution in non tumor bearing iv dosed mouse gallbladder after 120 mins by micro SPECT-CT analysis. Type of data set: ADME, organism-based, Gall bladder. Conditions: in vivo, 2 h.
Data set [8] can be described thus: Drug uptake in human A375M cells xenografted in mouse tumor at 250 uCi, iv after 40 mins by micro SPECT-CT analysis in presence of c[RGD-(3'I-y)-(3R)-carboxymorpholine]. The class given is ADME, organism-based, Neoplasm. Conditions: in vivo. In outline:
(§2)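 SCID bg/bg mice bore s.c. shoulder grafts of 1 × 10⁶ A375 M cells plus 0.5 × 10⁶ TGFβ-activated HDF in PBS/Matrigel 1:1. Under anesthesia on a 37 °C bed, mice received 7–10 MBq tracer in 200 μL saline via tail vein. CT was acquired at 30 min, then SPECT from 40 min pi (20–36 keV window). Displacement runs got cold compound (18 mg/kg) 10 min before tracer. Tumor ROI was normalized to contralateral muscle as (TA−BA)/BA.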

Data set [9] in a line: Drug uptake in human A375M cells xenografted in SCID mouse tumor at 250 uCi, iv after 40 mins by micro SPECT-CT analysis. Conditions: in vivo. Type of data set: ADME, organism-based, Neoplasm. In outline: as §2
(In general: A xenograft is tissue or cells of one species grown in another, often human tumour cells in immunodeficient mice.)

The next data set has as its system Thyroid gland. In words: Biodistribution in non tumor bearing iv dosed mouse thyroid after 24 hrs by micro SPECT-CT analysis. The class given is ADME, organism-based. Conditions: in vivo.
The target in data set [10] is T1, Integrin alpha-V/beta-3. In words: Displacement of [125I] echistatin from alphaVbeta3 integrin isolated from human placenta after 3 hrs by liquid scintillation counter. On the technique in general: Loss of bound radioactivity is the signal in a displacement assay; it reports binding, not function.
Target sequence in this assay (P05106 27-788 limits assumed): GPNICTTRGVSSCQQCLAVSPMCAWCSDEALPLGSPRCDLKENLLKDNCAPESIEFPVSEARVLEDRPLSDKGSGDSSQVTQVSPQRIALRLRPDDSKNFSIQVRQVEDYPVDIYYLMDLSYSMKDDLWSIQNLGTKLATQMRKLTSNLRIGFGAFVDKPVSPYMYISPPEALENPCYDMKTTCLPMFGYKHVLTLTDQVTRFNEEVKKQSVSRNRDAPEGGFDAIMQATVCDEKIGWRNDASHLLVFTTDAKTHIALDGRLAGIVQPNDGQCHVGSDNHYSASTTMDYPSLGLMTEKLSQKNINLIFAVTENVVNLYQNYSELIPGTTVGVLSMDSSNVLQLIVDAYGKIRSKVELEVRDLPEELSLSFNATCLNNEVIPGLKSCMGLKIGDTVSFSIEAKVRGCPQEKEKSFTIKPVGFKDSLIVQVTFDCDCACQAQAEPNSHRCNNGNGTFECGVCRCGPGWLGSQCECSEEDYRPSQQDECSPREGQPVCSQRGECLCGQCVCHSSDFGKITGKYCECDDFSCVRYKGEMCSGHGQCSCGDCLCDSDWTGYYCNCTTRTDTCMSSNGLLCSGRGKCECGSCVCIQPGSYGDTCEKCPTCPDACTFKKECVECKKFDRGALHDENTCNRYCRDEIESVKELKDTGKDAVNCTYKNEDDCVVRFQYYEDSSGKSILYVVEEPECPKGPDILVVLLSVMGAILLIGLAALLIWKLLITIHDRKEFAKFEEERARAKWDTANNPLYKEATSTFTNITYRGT
Target sequence in this assay (P06756 31-889 limits assumed): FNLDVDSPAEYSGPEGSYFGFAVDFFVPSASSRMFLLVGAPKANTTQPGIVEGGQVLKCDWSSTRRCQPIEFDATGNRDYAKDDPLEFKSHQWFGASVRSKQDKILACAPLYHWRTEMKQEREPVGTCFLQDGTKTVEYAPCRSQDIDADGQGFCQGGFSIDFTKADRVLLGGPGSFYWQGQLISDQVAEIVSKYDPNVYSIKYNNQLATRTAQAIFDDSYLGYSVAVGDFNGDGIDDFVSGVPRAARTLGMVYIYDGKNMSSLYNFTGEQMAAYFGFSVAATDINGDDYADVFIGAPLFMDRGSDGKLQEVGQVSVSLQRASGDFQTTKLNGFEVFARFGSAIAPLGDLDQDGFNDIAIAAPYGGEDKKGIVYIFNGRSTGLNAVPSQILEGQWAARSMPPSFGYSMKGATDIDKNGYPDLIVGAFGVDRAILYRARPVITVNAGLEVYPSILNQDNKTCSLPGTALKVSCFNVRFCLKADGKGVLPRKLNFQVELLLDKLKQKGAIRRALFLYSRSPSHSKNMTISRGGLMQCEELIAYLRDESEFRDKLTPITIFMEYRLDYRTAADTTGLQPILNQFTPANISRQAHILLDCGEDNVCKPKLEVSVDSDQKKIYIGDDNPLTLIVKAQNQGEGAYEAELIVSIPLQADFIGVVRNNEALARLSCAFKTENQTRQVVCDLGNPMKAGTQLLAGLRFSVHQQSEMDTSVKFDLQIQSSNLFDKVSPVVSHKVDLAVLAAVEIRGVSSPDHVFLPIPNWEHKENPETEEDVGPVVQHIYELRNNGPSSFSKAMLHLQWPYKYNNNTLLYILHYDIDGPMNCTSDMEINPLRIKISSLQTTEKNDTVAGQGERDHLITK
Target sequence in this assay (P06756 891-1048 limits assumed): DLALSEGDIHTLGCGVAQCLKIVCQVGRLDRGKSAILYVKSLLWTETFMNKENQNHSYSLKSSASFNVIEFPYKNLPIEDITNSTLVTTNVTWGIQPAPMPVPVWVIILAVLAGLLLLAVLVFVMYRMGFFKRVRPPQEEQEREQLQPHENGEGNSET

`N=C(N)NCCC[C@@H]1NC(=O)[C@H]2COCCN2C(=O)[C@@H](Cc2ccccc2)NC(=O)[C@H](CC(=O)O)NC(=O)CNC1=O`: the inhibition entry in the data set on HUVEC [1], on Integrin alpha-V/beta-3 [3], in the data set with HDF [4], with HUVEC [5], at Integrin alpha-V/beta-3 [6] and with HDF [7] was “Active” each time. The inhibition result in the data set with HUVEC [2] was “inactive”.

With `N=C(N)NCCC[C@@H]1NC(=O)[C@H]2COCCN2C(=O)[C@@H](Cc2ccc(O)c([125I])c2)NC(=O)[C@H](CC(=O)O)NC(=O)CNC1=O`, the Drug uptake result (in the data set on Spleen; in the data set on Kidney; in the data set with Mus musculus; in data set [8]; in [9]; in the data set with Thyroid gland) was “Active” each time.

In the case of `N=C(N)NCCC[C@@H]1NC(=O)[C@H]2COCCN2C(=O)[C@@H](Cc2ccc(O)cc2)NC(=O)[C@H](CC(=O)O)NC(=O)CNC1=O`, the inhibition entry with HUVEC [1], on Integrin alpha-V/beta-3 [3], with HDF [4], in the data set with HUVEC [5], on Integrin alpha-V/beta-3 [6] and in the data set on HDF [7] was “Active” each time. Also, the inhibition entry with HUVEC [2] was “inactive”.

With `N=C(N)NCCC[C@@H]1NC(=O)[C@H]2COCCN2C(=O)[C@@H](Cc2ccc(O)c(I)c2)NC(=O)[C@H](CC(=O)O)NC(=O)CNC1=O`, the inhibition entry in the data set with HUVEC [1], at Integrin alpha-V/beta-3 [3], in the data set on HDF [4], in the data set on HUVEC [5], on Integrin alpha-V/beta-3 [6] and in the data set on HDF [7] was “Active” throughout. The inhibition entry in the data set with HUVEC [2] is “inactive”. This molecule also showed an IC50 on Integrin alpha-V/beta-3 [10] of 0.048 µM.
